ERAP1 inh – inhibitors of human ERAP1 aminopeptidase; Q9NZ08; recombinant ERAP1, Leu-AMC fluorescence, 60 min; inhibition, % at 10.7 µM; 340,000 tested, 0.15% active; AID 652197;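 active = mean replicate inhibition of at least 30%, or all replicates individually reaching that 30% level; inactive = mean below 30% and not every replicate reaching it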
Target sequence (Q9NZ08 whole entry, looked up): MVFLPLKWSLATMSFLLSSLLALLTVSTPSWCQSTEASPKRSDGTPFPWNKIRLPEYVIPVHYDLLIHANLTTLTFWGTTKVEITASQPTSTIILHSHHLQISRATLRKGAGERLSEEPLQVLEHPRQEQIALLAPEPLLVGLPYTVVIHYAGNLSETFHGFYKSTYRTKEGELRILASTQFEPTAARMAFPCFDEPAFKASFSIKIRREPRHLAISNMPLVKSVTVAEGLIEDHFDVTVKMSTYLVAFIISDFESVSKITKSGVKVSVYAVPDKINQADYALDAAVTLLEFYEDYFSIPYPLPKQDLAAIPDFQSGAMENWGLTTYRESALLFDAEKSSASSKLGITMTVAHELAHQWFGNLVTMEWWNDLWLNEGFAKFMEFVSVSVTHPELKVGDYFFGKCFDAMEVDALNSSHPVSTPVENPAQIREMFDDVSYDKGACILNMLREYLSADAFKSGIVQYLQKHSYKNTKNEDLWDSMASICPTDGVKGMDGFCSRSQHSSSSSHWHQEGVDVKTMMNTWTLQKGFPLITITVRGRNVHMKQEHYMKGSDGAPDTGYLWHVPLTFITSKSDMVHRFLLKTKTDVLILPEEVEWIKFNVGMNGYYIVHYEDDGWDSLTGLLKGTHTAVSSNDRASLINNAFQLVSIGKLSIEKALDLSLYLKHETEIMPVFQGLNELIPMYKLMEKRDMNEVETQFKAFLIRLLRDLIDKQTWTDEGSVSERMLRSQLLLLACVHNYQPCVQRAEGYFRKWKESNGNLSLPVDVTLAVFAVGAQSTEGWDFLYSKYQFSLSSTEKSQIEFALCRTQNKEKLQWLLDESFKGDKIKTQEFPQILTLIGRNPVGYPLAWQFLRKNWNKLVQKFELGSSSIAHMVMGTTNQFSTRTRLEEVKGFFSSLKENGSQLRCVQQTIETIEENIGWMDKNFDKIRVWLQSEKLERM
Wnt bcat act – activators of Wnt/beta-catenin signaling; Wnt/beta-catenin reporter cell assay, activator, plate reader; activation, % at 9.35 µM; 300,000 tested, 1.2% active; in the data active = activation above about 30%, passing the limit was not always enough; inconclusive = no clear call, values can overlap the other calls
HIV Env fusion – blocks HIV Env-driven cell-cell fusion | HeLa-JRFL Env/CEM21 cell fusion, luciferase | inhibition, % at 12.3 µM | 360,000 tested, 1.1% active | AID 651610;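 active = mean replicate inhibition score of at least 50 and every replicate individually at or above 50; inconclusive = only one of the two criteria met; inactive = mean below 50 and not all replicates reaching 50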
Cneo AK release – causes C. neoformans cell lysis; adenylate kinase release luminescence, 4 h; normalised: neutral wells 0, clomiphene wells 100; lysis activity, % at 15 µM; 360,000 tested, 0.2% active; AID 651654;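 active = mean lysis activity across replicates of at least 80%, whatever share of replicates individually reach that level; inactive = mean lysis activity below 80%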
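Material: C. neoformans cells | Amount: Yeast cell density of 5 × 10^6 cells/mL | Medium: Fresh YPD growth medium | Dosing: Single dose | Times: Static 4 h at 37 °C with compound, 1 h detection | Detection: AK luminescence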
esBAF inh – SWI/SNF esBAF complex inhibition; mouse ES cells, Bmi1-luciferase knock-in reporter, 24 h; 100% = twice the neutral-well signal; AID 602393; reporter increase, % at 12.5 µM; 350,000 tested, 2% active; in the data active = activation above about 40%; inconclusive = no clear call, values can overlap the other calls;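 also: a rise in the Bmi1 reporter signal indicates esBAF inhibition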
MITF TRPM1 HTS – activators of MITF-driven TRPM1 promoter activity in SK-MEL-5 cells | 300,000 tested, 0.75% active | AID 588334 | SK-MEL-5 TRPM1-promoter luciferase, 24 h; % of positive control, neutral wells = 0 | activation, % at 12.5 µM;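 active = mean activation of at least 80% with every replicate also reaching 80%; inconclusive = mean reaches 80% but some replicate falls short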
Hits are given with their value; . = inactive; ? = inconclusive; / = not tested or not shown; [ ] = dose if it differs, or a comment. Most compounds without a hit are left out; they make up all but 3.5% or so of the library.

SMILES	ERAP1 inh	Wnt bcat act	HIV Env fusion	Cneo AK release	esBAF inh	MITF TRPM1 HTS
CCCC(=O)Nc1ccc2c(c1)C(=O)N(C)C[C@@H](OC)[C@@H](C)CN(Cc1cccc(F)c1)[C@@H](C)CO2	.	/	/	.	.	/
CCOC(=O)c1sc(NC(=O)c2cc3ccccc3o2)nc1C	.	.	.	/	/	.
Cc1[nH]n(-c2ccccc2)c(=O)c1N=Nc1ccc(C(=O)O)cc1	.	.	.	.	.	.
Nc1ccccc1SC(CC(=O)c1ccccc1)c1ccc([N+](=O)[O-])cc1 (stereo unspecified)	.	80	.	.	.	/
CCOc1ccc(NC2c3ccccc3C(=O)N2Cc2ccco2)cc1 (stereo unspecified)	.	.	74	.	.	/
CCC(C)c1ccccc1NC(=O)COc1ccc(-c2nnco2)cc1 (stereo unspecified)	.	.	.	.	.	.
C[C@H]1CN([C@@H](C)CO)C(=O)Cc2cc(NC(=O)CCN3CCOCC3)ccc2O[C@H]1CN(C)Cc1ccncc1	.	/	.	.	.	/
COc1ccc(-c2cc(C(=O)N3CCCCCC3)no2)cc1	.	.	.	.	.	.
OCCn1c(-c2ccc(F)cc2)csc1=Nc1ccccc1	/	.	.	/	/	.
CCOC(=O)C1CCN(C(=O)c2ccc3c(c2)C(=O)N(c2ccccc2C)C3=O)CC1	.	.	85	/	.	.
COc1ccc(CN(C)C[C@@H]2Oc3ccc(NC(=O)Nc4ccc(OC)cc4)cc3C(=O)N([C@H](C)CO)C[C@@H]2C)cc1	.	/	63[16.7 µM]	.	.	/
Cc1nn(C(=O)c2ccc3c(c2)OCO3)c(N)c1-c1ccccc1	.	67	.	.	.	.
COc1cc(/C=N/Nc2ccc(Cl)c(C(=O)O)c2)ccc1OC(=O)c1cccs1	.	37	.	.	.	.
CCCCCc1ccc(-c2ccc(=O)[nH]n2)cc1	/	.	.	.	.	.
Cc1noc(C)c1NC(=O)N(C)C[C@@H]1Oc2c(NC(=O)CCCCCC(=O)Nc3ccccc3N)cccc2C(=O)N([C@@H](C)CO)C[C@H]1C	.	/	/	/	/	/
CCS(=O)(=O)N1CCC(c2nc(-c3ccc(C(F)(F)F)cc3)no2)CC1	/	/	56	.	.	.
C[C@H](CO)N1C[C@H](C)[C@H](CN(C)S(=O)(=O)c2cccc(F)c2)Oc2ncc(C#CC3CC3)cc2C1=O	.	/	.	.	.	/
Cc1nc(SCC(=O)Nc2nc3ccccc3s2)c(C#N)c(C)c1C	.	.	62.7	/	/	.
C[C@@H]1CN([C@H](C)CO)C(=O)c2cc(-c3cccnc3)cnc2O[C@H]1CN(C)C(=O)c1cccc(F)c1	.	/	.	.	.	/
Cc1cccc2sc(NC(=O)CCNC(=O)c3ccco3)nc12	.	.	/	.	.	.
O=C(Nc1ccccc1F)N[C@@H]1CC[C@H](CCNC(=O)C2CCCCC2)O[C@@H]1CO	.	/	.	.	.	/
Cc1cc(C)nc(Nc2n[nH]c(-c3ccccc3Br)n2)n1	/	/	/	.	44	/
Cc1noc(C)c1S(=O)(=O)Nc1ccc2c(c1)CC(=O)N([C@H](C)CO)C[C@@H](C)[C@@H](CN(C)S(C)(=O)=O)O2	/	/	.	.	.	/
COc1ccccc1Oc1ncnc2c1cnn2-c1ccccc1	.	.	.	.	73.3	91.1
CCc1ccc(NC(=O)CCc2c(C)nn(-c3ccc(N4CCCCC4)nn3)c2C)cc1	.	.	.	.	62	.
SMILES	ERAP1 inh	Wnt bcat act	HIV Env fusion	Cneo AK release	esBAF inh	MITF TRPM1 HTS
Cc1[nH]c2ccccc2c1C(=O)CSc1nc2cc(S(=O)(=O)N3CCCCC3)ccc2o1	/	.	65	.	/	.
CCSc1nnc(NC(=O)c2cc3c(s2)CCCC3)s1	/	/	.	.	54.4	105.4
Cc1ccc(S(=O)(=O)Nc2ccc3c(c2)C(=O)N([C@@H](C)CO)C[C@@H](C)[C@@H](CN(C)Cc2ccc(C(F)(F)F)cc2)OCCCC[C@H](C)O3)cc1	.	/	.	.	.	/
CC(=O)Nc1cc2c(cc1[N+](=O)[O-])-c1ccc(F)cc1C2	.	.	.	.	52	.
OCCN=c1cc(-c2ccccc2)oc2ccc(Cl)cc12	/	.	/	.	46	.
O=C(NCC1CC1)[C@H]1[C@H](CO)[C@H]2Cn3c(ccc(-c4ccncc4)c3=O)[C@H]2N1Cc1cocn1	.	/	/	.	.	/
O=C(C[C@H]1CC[C@H]2[C@@H](COC[C@@H](O)CN2C(=O)c2ccc(F)cc2)O1)N1CCOCC1	.	/	/	105.0	.	/
CNC[C@H]1Oc2c(NC(=O)C3CCCCC3)cccc2C(=O)N([C@H](C)CO)C[C@H]1C	.	/	.	.	.	/
O=C(Nc1ccccc1F)N1C[C@@H]2[C@H](c3ccccc31)[C@@H](CO)N2C(=O)C1CC1	.	/	/	.	49	/
CCC1CCCCN1S(=O)(=O)c1ccc(NC(=O)C2CC(=O)N(C(C)(C)C)C2)cc1 (stereo unspecified)	.	33	/	.	.	.
O=C(Nc1nc2c(s1)CN(Cc1ccccc1)CC2)C1CCC1	.	.	.	.	.	100
O=C(C[C@@H]1CC[C@H]2[C@@H](COC[C@@H](O)CN2Cc2ccc(Oc3ccccc3)cc2)O1)N1CCN(c2ccccc2)CC1	.	/	59.0[16.7 µM]	.	.	/
CNc1cncc(-c2ccoc2)n1	.	.	.	.	.	/
Cc1[nH]n(-c2ccccc2)c(=O)c1N=Nc1ccccc1	.	.	.	/	/	.
COc1ccc(CN(C)C[C@@H]2OCCCC[C@@H](C)Oc3ccc(NC(=O)Nc4ccc(C(F)(F)F)cc4)cc3C(=O)N([C@@H](C)CO)C[C@H]2C)cc1	.	/	58[16.7 µM]	.	.	/
COc1ccc(-c2ccc3c(=O)cc(-c4ccsc4)oc3c2)cn1	.	.	.	.	.	.
O=C(NC1CC1)c1sc2cc(Cl)ccc2c1Cl	.	.	.	.	44	111
CNC(=O)C[C@H]1CC[C@H]2[C@@H](COC[C@@H](O)CN2Cc2ccc(Cl)c(Cl)c2)O1	/	/	.	.	.	/
Cc1ccc(NC(=O)c2ccc(OC(=O)CCN3C(=O)c4ccccc4C3=O)cc2)cc1	/	46	.	.	?	.
O=C(Cc1ccccn1)NCC[C@@H]1CC[C@@H](NC(=O)Nc2ccccc2)[C@H](CO)O1	.	/	.	.	.	/
COc1ccc(S(=O)(=O)Nc2ccc3c(c2)C(=O)N([C@H](C)CO)C[C@H](C)[C@@H](CN(C)CC2CCCCC2)OCCCC[C@@H](C)O3)cc1	/	/	.	.	.	/
CC(=O)c1ccc(OCc2cc(C(=O)N(C)Cc3ncc(C)[nH]3)no2)cc1	.	.	.	.	.	.
Nc1nonc1-n1nnc(C(=O)N/N=C/c2ccc(OCc3ccccc3F)cc2)c1CN1CCCCC1	.	.	.	.	.	84
CCn1c(SCC(=O)c2ccc(Cl)cc2)nnc1C(C)C	/	35.9	.	.	.	.
CCOC(=O)c1cnc2c(c(C)nn2C)c1Oc1ccc(OC)cc1	.	49.2	.	.	.	/

Source: PubChem BioAssay (Broad Institute)
